Test results from ChEMBL document CHEMBL4346731, “Novel meriolin derivatives as rapid apoptosis inducers” (Bioorg Med Chem, 2019).
The source made the active and inactive calls. No cut-off for these calls is given here.

How the values were obtained:
[1] = test system: Ramos; test: Induction of apoptosis in human Ramos cells assessed as increase in cleaved PARP1 protein expression at 1 uM after 2 to 8 hrs in presence of caspace-inhibitor Q-VD-Oph by immunoblotting analysis; format: functional, cell-based
Method in brief: (§1)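 Ramos cells exposed to compound for 2-8 h at concentrations chosen from the cytotoxicity data, with or without the pan-caspase inhibitor Q-VD-OPh (10 μM). Cells were harvested, lysed and immunoblotted with mouse anti-PARP1, using GAPDH as loading control. Detection used IRDye800/680 secondary antibodies on an infrared imager.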

[2] = test system: Ramos; test: Antiproliferative activity against human Ramos cells assessed as reduction in cell viability after 24 hrs by resazurin dye-based spectrophotometric method; format: functional
Method in brief: (§2)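 Cells (DSMZ stock) seeded at 0.5 x 10⁶ cells/mL and exposed to escalating compound concentrations (up to 30 μM) for 24 or 72 h; resazurin 40 μM added for the final 3 h. Resorufin fluorescence read at ex 535/em 590 nm. Viability normalized to 0.1% DMSO controls (100%). IC50 from nonlinear regression; mean of three independent experiments.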

[3] = test system: Ramos; test: Induction of apoptosis in human Ramos cells assessed as increase in cleaved PARP1 protein expression at 1 uM after 2 to 8 hrs by immunoblotting analysis; format: functional, cell-based; method in brief: as §1
[4] = Antiproliferative activity against human Jurkat J16 cells assessed as reduction in cell viability after 72 hrs by resazurin dye-based spectrophotometric method; format: functional; method in brief: as §2
[5] = biological target: T1, Sphingosine kinase 2 (Homo sapiens) (UniProt Q9NRA0); test: Inhibition of SK2 (unknown origin) at 10 using sphingosine as substrate preincubated for 15 mins followed by substrate addition and measured after 60 mins by fluorescence based assay relative to control
T1 sequence (whole entry): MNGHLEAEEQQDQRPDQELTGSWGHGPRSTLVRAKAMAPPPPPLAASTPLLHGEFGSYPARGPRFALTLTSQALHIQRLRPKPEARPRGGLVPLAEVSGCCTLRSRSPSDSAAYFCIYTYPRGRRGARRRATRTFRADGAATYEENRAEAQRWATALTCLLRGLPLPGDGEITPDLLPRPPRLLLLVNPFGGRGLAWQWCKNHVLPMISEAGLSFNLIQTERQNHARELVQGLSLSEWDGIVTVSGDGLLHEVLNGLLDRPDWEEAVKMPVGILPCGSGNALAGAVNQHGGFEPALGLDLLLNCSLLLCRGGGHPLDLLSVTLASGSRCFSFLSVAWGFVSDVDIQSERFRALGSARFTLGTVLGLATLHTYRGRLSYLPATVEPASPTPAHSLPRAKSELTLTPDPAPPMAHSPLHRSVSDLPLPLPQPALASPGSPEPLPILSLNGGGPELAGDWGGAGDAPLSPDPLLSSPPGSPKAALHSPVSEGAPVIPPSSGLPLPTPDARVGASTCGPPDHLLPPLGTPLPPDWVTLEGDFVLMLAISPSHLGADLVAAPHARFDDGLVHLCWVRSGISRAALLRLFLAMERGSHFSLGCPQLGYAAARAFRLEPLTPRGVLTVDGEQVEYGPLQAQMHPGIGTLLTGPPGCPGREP
Method in brief: (§3)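 Compound at 10 µM preincubated 15 min with SK1 (0.5 U/mL final) or SK2 (0.1 U/mL final). Sphingosine 5 µM plus ATP added; reaction 30 min (SK1) or 60 min (SK2) at room temperature. Buffer: 50 mM HEPES pH 7.5, 4 mM MgCl₂, 100 µM orthovanadate, 1 mM DTT, 0.01% Brij 35, 2 mM EGTA. Fluorescent detection reagent added for 60 min in the dark. Inhibition = 100 minus blank-corrected relative fluorescence. Triplicates, two independent experiments; mean ± SEM.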

[6] = biological target: Sphingosine kinase 1 (Homo sapiens) (UniProt Q9NYA1); test: Inhibition of SK1 (unknown origin) at 10 uM using sphingosine as substrate preincubated for 15 mins followed by substrate addition and measured after 30 mins by fluorescence based assay relative to control; method in brief: as §3
[7] = test system: Ramos; test: Antiproliferative activity against human Ramos cells assessed as reduction in cell viability after 72 hrs by resazurin dye-based spectrophotometric method; format: functional; method in brief: as §2
[8] = test system: Ramos; test: Induction of apoptosis in human Ramos cells assessed as caspase-3 activation at 3 uM using AcDEVD-AMC as substrate preincubated for up to 8 hrs followed by substrate addition and measured after 60 mins by spectrophotometric method; format: functional, cell-based
Method in brief: (§4)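 Cells in 96-well plates treated for up to 8 h, alongside staurosporine 2.5 μM as positive control. Lysis in caspase buffer (20 mM HEPES, 84 mM KCl, 10 mM MgCl₂, 200 μM EDTA/EGTA, 0.5% NP-40, protease inhibitors), then reaction buffer with Ac-DEVD-AMC added. AMC fluorescence increase followed at 37 °C for at least 60 min.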

[9] = Antiproliferative activity against human Jurkat J16 cells assessed as reduction in cell viability after 24 hrs by resazurin dye-based spectrophotometric method; format: functional; method in brief: as §2
[10] = organism: Homo sapiens; test: Induction of apoptosis in human Jurkat J16 cells assessed as caspase-3 activation at 3 uM using AcDEVD-AMC as substrate preincubated for up to 8 hrs followed by substrate addition and measured after 60 mins by spectrophotometric method; format: functional, cell-based; method in brief: as §4
[11] = organism: Homo sapiens; test: Induction of apoptosis in human Jurkat J16 cells assessed as caspase-3 activation at 1 uM using AcDEVD-AMC as substrate preincubated for up to 8 hrs followed by substrate addition and measured after 60 mins by spectrophotometric method; format: functional, cell-based; method in brief: as §4
[12] = test system: Ramos; test: Induction of apoptosis in human Ramos cells assessed as caspase-3 activation at 1 uM using AcDEVD-AMC as substrate preincubated for up to 8 hrs followed by substrate addition and measured after 60 mins by spectrophotometric method; format: functional, cell-based; method in brief: as §4
[13] = test system: Ramos; test: Induction of apoptosis in human Ramos cells assessed as caspase-3 activation at 2.5 uM using AcDEVD-AMC as substrate preincubated for up to 8 hrs followed by substrate addition and measured after 60 mins by spectrophotometric method; format: functional, cell-based
Method in brief: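 Ramos cells (DSMZ) plated in 96-well plates and treated for up to 8 h. Cells were then lysed in caspase buffer (20 mM HEPES, 84 mM KCl, 10 mM MgCl2, 200 µM EDTA/EGTA, 0.5% NP-40, protease inhibitors). Reaction buffer with Ac-DEVD-AMC was added, and AMC fluorescence increase was read at 37 °C for at least 60 min. Positive control: staurosporine 2.5 µM.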

[14] = test system: Ramos; test: Induction of apoptosis in human Ramos cells assessed as increase in cleaved PARP1 protein expression at 10 uM after 2 to 8 hrs in presence of caspace-inhibitor Q-VD-Oph by immunoblotting analysis; format: functional, cell-based; method in brief: as §1
[15] = organism: Homo sapiens; test: Induction of apoptosis in human Jurkat J16 cells assessed as caspase-3 activation at 10 uM using AcDEVD-AMC as substrate preincubated for up to 8 hrs followed by substrate addition and measured after 60 mins by spectrophotometric method; format: functional, cell-based; method in brief: as §4
[16] = test system: Ramos; test: Induction of apoptosis in human Ramos cells assessed as caspase-3 activation at 10 uM using AcDEVD-AMC as substrate preincubated for up to 8 hrs followed by substrate addition and measured after 60 mins by spectrophotometric method; format: functional, cell-based; method in brief: as §4
[17] = test system: Ramos; test: Induction of apoptosis in human Ramos cells assessed as increase in cleaved PARP1 protein expression at 10 uM after 2 to 8 hrs by immunoblotting analysis; format: functional, cell-based; method in brief: as §1
[18] = organism: Homo sapiens; test: Induction of apoptosis in human Jurkat J16 cells assessed as caspase-3 activation at 0.3 uM using AcDEVD-AMC as substrate preincubated for up to 8 hrs followed by substrate addition and measured after 60 mins by spectrophotometric method; format: functional, cell-based; method in brief: as §4
[19] = test system: Ramos; test: Induction of apoptosis in human Ramos cells assessed as caspase-3 activation at 0.3 uM using AcDEVD-AMC as substrate preincubated for up to 8 hrs followed by substrate addition and measured after 60 mins by spectrophotometric method; format: functional, cell-based; method in brief: as §4
[20] = organism: Homo sapiens; test: Induction of apoptosis in human Jurkat J16 cells assessed as caspase-3 activation at 0.1 uM using AcDEVD-AMC as substrate preincubated for up to 8 hrs followed by substrate addition and measured after 60 mins by spectrophotometric method; format: functional, cell-based; method in brief: as §4
[21] = test system: Ramos; test: Induction of apoptosis in human Ramos cells assessed as caspase-3 activation at 0.1 uM using AcDEVD-AMC as substrate preincubated for up to 8 hrs followed by substrate addition and measured after 60 mins by spectrophotometric method; format: functional, cell-based; method in brief: as §4
[22] = test system: Ramos; test: Induction of apoptosis in human Ramos cells assessed as increase in cleaved PARP1 protein expression at 0.1 uM after 2 to 8 hrs by immunoblotting analysis; format: functional, cell-based; method in brief: as §1
[23] = test system: Ramos; test: Induction of apoptosis in human Ramos cells assessed as increase in cleaved PARP1 protein expression at 0.1 uM after 2 to 8 hrs in presence of caspace-inhibitor Q-VD-Oph by immunoblotting analysis; format: functional, cell-based; method in brief: as §1

Sphingosine kinase 1 (Homo sapiens), sequence (Q9NYA1 whole entry): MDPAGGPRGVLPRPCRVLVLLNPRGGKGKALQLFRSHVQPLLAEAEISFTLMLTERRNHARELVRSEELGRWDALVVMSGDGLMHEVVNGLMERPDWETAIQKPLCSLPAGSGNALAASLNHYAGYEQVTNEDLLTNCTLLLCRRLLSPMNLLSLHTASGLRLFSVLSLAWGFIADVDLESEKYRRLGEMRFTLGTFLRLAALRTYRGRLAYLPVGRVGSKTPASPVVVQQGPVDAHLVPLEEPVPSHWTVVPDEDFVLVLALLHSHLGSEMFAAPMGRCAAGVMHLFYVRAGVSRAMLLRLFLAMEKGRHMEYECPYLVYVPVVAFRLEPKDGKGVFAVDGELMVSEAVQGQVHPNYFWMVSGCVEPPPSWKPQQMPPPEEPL

| IC50 [2] [nM] | inhibition [5] [%] | inhibition [6] [%] | IC50 [7] [nM] | SMILES | Activity [1] | Activity [3] | IC50 [4] [nM] | Activity [8] | IC50 [9] [nM] | Activity [10] | Activity [11] | Activity [12] | Activity [18] | Activity [19] | also measured |
| --- | --- | --- | --- | --- | --- | --- | --- | --- | --- | --- | --- | --- | --- | --- | --- |
| 970 | 39 | 10 | 600 | Nc1cc(-c2c[nH]c3ncccc23)ccn1 | inactive | Active | 480 | Active | 870 | Active | Active | Active | – | – | – |
| – | – | – | – | CN[C@@H]1C[C@H]2O[C@@](C)([C@@H]1OC)n1c3ccccc3c3c4c(c5c6ccccc6n2c5c31)C(=O)NC4 | – | – | – | – | – | – | – | – | – | – | Activity [13]: Active |
| 4800 | 72 | 10 | 3730 | Nc1nccc(-c2c[nH]c3ncccc23)n1 [MERIOLIN 1] | – | – | 2740 | Active | 4530 | Active | – | – | – | – | Activity [14]: inactive; Activity [15]: Active; Activity [16]: Active; Activity [17]: Active |
| 300 | – | – | 180 | c1ccc(CNc2ccc(-c3c[nH]c4ncccc34)cn2)cc1 | inactive | Active | 110 | – | 240 | – | Active | Active | Active | Active | – |
| 6040 | – | – | 3900 | COc1cc(-c2c[nH]c3ncccc23)nc(N)n1 | – | – | 3080 | Active | 5560 | Active | – | – | – | – | Activity [14]: inactive; Activity [15]: Active; Activity [16]: Active; Activity [17]: Active |
| 110 | 87 | 18 | 70 | Nc1cc(-c2c[nH]c3ncccc23)cc(N)n1 | – | – | 60 | – | 110 | – | – | – | Active | Active | Activity [20]: Active; Activity [21]: Active; Activity [22]: Active; Activity [23]: inactive |
| 370 | – | – | 240 | Nc1cc(-c2c[nH]c3ncccc23)nc(N)n1 | inactive | Active | 210 | – | 430 | – | Active | Active | Active | Active | – |
